The values that follow come from ChEMBL document CHEMBL4041491, “Imidazo[1,2-a]pyrazin-8-amine core for the design of new adenosine receptor antagonists: Structural exploration to target the A3 and A2A subtypes” (Eur J Med Chem, 2017).

Each structure is given as a SMILES string. The source made the active and inactive calls. No cut-off for these calls is given here.

Test [1] addresses T1, Adenosine receptor A2b (Homo sapiens) (UniProt P29275).
T1 sequence (whole entry): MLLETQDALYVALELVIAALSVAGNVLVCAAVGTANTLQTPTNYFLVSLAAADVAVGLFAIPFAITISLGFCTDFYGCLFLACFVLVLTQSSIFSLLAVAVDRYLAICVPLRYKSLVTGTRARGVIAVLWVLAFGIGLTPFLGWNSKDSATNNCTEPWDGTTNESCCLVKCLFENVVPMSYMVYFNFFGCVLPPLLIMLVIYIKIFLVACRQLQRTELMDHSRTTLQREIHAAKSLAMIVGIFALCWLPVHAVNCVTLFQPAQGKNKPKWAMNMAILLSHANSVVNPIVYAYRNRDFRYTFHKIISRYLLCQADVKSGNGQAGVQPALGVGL
The test can be described thus: Antagonist activity at human A2B receptor expressed in CHO cells assessed as inhibition of NECA-stimulated cAMP production at 1 uM by [3H]cAMP competition binding based scintillation counting method relative to control. It is filed as functional, cell-based. In a few lines: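 Transfected CHO cells (1 × 10^6/assay) in buffered saline pH 7.4 with adenosine deaminase 2 IU/ml and Ro 20-1724, preincubated 10 min at 37 °C. Test compound at 1 μM against 200 nM NECA-stimulated cAMP. TCA stop, ether extraction, cAMP measured by [3H]cAMP competition binding to bovine adrenal binding protein. Result given as percent inhibition.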

For another test, the target named is T2, Adenosine receptor A1 (Homo sapiens, UniProt P30542).
T2 sequence (P30542 whole entry): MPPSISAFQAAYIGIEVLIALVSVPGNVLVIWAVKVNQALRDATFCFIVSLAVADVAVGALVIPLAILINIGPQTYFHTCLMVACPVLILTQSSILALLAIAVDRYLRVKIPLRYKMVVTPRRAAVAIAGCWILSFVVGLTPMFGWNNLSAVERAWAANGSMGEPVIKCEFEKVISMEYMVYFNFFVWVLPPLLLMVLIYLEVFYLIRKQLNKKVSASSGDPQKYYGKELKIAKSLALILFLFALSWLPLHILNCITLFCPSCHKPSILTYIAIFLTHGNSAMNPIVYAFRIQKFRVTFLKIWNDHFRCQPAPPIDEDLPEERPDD
The test can be described thus: Displacement of [3H]DPCPX from human adenosine A1 receptor expressed in CHO cell membranes after 120 mins by scintillation counting method. Summed up:
(§1)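 hA1 CHO membranes (50 µg protein) with 1 nM [3H]DPCPX in 50 mM Tris HCl pH 7.4, 120 min at 25 °C. Six to eight antagonist concentrations, or 1 µM for percent inhibition. Nonspecific binding with 1 µM DPCPX. Ki via Cheng–Prusoff, four assays in duplicate, means ± SEM.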

Test [2] concerns the target T3, Adenosine receptor A2a (Homo sapiens, UniProt P29274). Kind of test: Displacement of [3H]ZM241385 from human adenosine A2A receptor expressed in CHO cell membranes after 60 mins by scintillation counting method. In a few lines:
(§2)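 hA2A CHO membranes (50 µg protein) with 1 nM [3H]ZM241385 in 50 mM Tris HCl, 10 mM MgCl2, pH 7.4, 60 min at 4 °C. Six to eight antagonist concentrations, or 1 µM for percent inhibition. Nonspecific binding with 1 µM ZM241385. Ki via Cheng–Prusoff, four assays in duplicate, means ± SEM.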

Test [3] concerns the target T4, Adenosine receptor A3 (Homo sapiens, UniProt P0DMS8). Kind of test: Displacement of [125I]AB-MECA from human adenosine A3 receptor expressed in CHO cell membranes at 1 uM after 120 mins by scintillation counting method relative to control. (In general: In a radioligand displacement assay an active substance lowers the binding of a labelled ligand.)
Test [4] has as its target T5, Adenosine receptor A1 (Homo sapiens) (UniProt P30542).
T5 sequence (whole entry): T2 sequence (P30542 whole entry)
Kind of test: Displacement of [3H]DPCPX from human adenosine A1 receptor expressed in CHO cell membranes at 1 uM after 120 mins by scintillation counting method relative to control. Summed up:
as §1

The target in test [5] is T6, Adenosine receptor A3 (Rattus norvegicus) (UniProt P28647).
T6 sequence (whole entry): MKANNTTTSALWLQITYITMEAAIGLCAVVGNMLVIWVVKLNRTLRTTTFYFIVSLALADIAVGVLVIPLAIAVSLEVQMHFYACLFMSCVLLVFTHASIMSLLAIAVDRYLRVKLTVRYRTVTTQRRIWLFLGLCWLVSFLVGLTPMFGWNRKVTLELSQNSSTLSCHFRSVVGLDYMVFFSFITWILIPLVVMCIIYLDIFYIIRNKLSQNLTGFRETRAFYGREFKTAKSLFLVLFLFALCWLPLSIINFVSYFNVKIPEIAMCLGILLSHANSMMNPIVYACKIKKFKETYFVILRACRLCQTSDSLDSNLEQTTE
Kind of test: Displacement of [125I]AB-MECA from rat adenosine A3 receptor expressed in HEK293 cell membranes at 1 uM after 120 mins by scintillation counting method relative to control. In a few lines: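 rA3 receptor in HEK293 membranes (10 μg protein), 0.5 nM [125I]AB-MECA, 50 mM Tris–HCl, 10 mM MgCl2, 1 mM EDTA, pH 7.4, 120 min at 25 °C. Nonspecific binding with 1 μM AB-MECA; filtration and scintillation counting. Percent inhibition of specific binding at 1 µM.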

Test [6] has as its target T3, Adenosine receptor A2a. Kind of test: Displacement of [3H]ZM241385 from human adenosine A2A receptor expressed in CHO cell membranes at 1 uM after 60 mins by scintillation counting method relative to control. In a few lines: as §2
Test [7] deals with T4, Adenosine receptor A3. The test can be described thus: Displacement of [125I]AB-MECA from human adenosine A3 receptor expressed in CHO cell membranes after 120 mins by scintillation counting method. Summed up: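 hA3 CHO membranes (50 µg protein) with 0.5 nM [125I]AB-MECA in 50 mM Tris HCl, 10 mM MgCl2, 1 mM EDTA, pH 7.4, 120 min at 4 °C. Six to eight ligand concentrations, or 1 µM for percent inhibition. Nonspecific binding with 1 µM AB-MECA; GF/B filtration. Ki by Cheng–Prusoff, four assays in duplicate, means ± SEM.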

The target in test [8] is T4, Adenosine receptor A3. The test can be described thus: Antagonist activity at human A3 receptor expressed in CHO cells assessed as inhibition of CI-IB-MECA-mediated inhibition of cAMP production by [3H]cAMP competition binding based scintillation counting method. It is filed as cell-based. In a few lines:
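hA3-transfected CHO cells (1 × 10^6/assay) in buffered saline pH 7.4 with adenosine deaminase and Ro 20-1724, preincubated 10 min at 37 °C. Antagonism of 100 nM Cl-IB-MECA inhibition of 1 µM forskolin-stimulated cAMP. cAMP measured by [3H]cAMP protein-binding assay. IC50 by sigmoid nonlinear regression, four independent experiments in triplicate, means ± SEM.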
On the technique in general: Changes in cAMP serve as a functional read-out for many G protein-coupled receptors.

Test [9] relates to Hippocampus. Kind of test: Anti-ischemic activity in Wistar rat model of 7 mins oxygen-glucose deprivation-induced cerebral ischemia assessed as recovery of fEPSP amplitude in CA1 region of hippocampal slices at 200 nM incubated for 15 mins prior to induction of oxygen-glucose deprivation and maintained during entire period of oxygen-glucose deprivation/reoxygenation subsequent incubation for 5 mins after OGD insult measured up to 15 mins by electrophysiology method. In kind it is functional, tissue-based. Summed up:
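Rat hippocampal slices, CA1 stratum radiatum stimulated (80 μs, 0.066 Hz) at 40–50% of maximal fEPSP. Compound at 200 nM in aCSF, DMSO ≤0.05%, applied 15 min before, during and 5 min after 7-min OGD, then reperfusion in oxygenated aCSF. fEPSP amplitude expressed as % of mean over the 5 min before OGD.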

The subject of test [10] is Hippocampus. Kind of test: Anti-ischemic activity in Wistar rat hippocampal slices assessed as latency time for 30 mins oxygen-glucose deprivation-induced occurrence of anoxic depolarization at 200 nM by electrophysiology method (reference value: 6.3 +/- 0.3 min).
Test [11] deals with Hippocampus. Kind of test: Anti-ischemic activity in Wistar rat hippocampal slices assessed as peak amplitude of 30 mins oxygen-glucose deprivation-induced anoxic depolarization at 200 nM by electrophysiology method (reference value: -7.5 +/- 1.2 mV). It is filed as functional. Summed up: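 Rat hippocampal slices, extracellular d.c. recording in CA1 stratum radiatum. 30-min OGD, then reperfusion with oxygenated glucose aCSF. Compound at 200 nM, diluted from DMSO stock into aCSF, applied 15 min before, during and 5 min after OGD. AD latency in min from OGD onset; amplitude in mV at peak negativity. Mean ± SEM, n slices.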

T3 sequence (P29274 whole entry): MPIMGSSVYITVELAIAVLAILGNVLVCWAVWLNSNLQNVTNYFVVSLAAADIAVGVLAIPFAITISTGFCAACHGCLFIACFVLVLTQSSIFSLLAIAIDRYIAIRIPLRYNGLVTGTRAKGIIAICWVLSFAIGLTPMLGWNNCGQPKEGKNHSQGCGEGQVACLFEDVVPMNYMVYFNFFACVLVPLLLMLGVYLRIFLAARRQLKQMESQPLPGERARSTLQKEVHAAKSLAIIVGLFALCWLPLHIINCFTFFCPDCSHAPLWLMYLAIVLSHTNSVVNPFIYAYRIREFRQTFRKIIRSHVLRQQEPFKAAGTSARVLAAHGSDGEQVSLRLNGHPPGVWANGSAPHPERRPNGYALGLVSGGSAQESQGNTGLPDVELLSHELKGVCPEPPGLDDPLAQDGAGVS
T4 sequence (P0DMS8 whole entry, looked up): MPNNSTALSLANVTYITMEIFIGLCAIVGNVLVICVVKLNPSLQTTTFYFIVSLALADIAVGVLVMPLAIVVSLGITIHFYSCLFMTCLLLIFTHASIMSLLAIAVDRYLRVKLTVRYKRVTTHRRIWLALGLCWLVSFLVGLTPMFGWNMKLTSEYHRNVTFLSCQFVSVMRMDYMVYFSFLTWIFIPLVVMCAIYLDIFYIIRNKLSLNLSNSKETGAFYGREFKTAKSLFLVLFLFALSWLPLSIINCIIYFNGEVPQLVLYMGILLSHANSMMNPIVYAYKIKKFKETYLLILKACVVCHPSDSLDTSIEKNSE

On to `Nc1nc(-c2ccccc2)cn2cc(-c3ccccc3)nc12`, for which the results for the inhibition (in test [1]; on Adenosine receptor A3 [3]) were 36% and 23%, respectively. In addition, the Ki at Adenosine receptor A1 is 180 nM; on Adenosine receptor A2a [2], 310 nM.
On to `O=C(c1ccccc1)N(C(=O)c1ccccc1)c1nccn2cc(-c3ccccc3)nc12`, for which the inhibition in test [4] came out at 4%; in test [1], 3%; in test [5] it was 1%; on Adenosine receptor A2a [6] it was 5%. The same compound returned a Ki at Adenosine receptor A3 [7] of 64 nM. Also, the IC50 on Adenosine receptor A3 [8] came to 187 nM.
With `Nc1nc(-c2ccccc2)cn2cc(-c3ccco3)nc12`, the inhibition amounted to 10% in test [1] and 21% at Adenosine receptor A3 [3]. Further, the figures for the Ki on Adenosine receptor A1 and at Adenosine receptor A2a [2] were 143 nM and 520 nM, respectively.
As to `COc1ccc(C(=O)Nc2nc(-c3ccccc3)cn3cc(-c4ccccc4)nc23)cc1`, the inhibition was 6% in test [4], 1% in test [1], 1% in test [5] and 8% at Adenosine receptor A2a [6]. In addition, the Ki at Adenosine receptor A3 [7] amounted to 25 nM. For the same compound, at Adenosine receptor A3 [8], the 50% inhibitory concentration (IC50) was found to be 73 nM.
On to `O=C(Nc1nc(-c2ccccc2)cn2cc(-c3ccccc3)nc12)c1ccccc1`, for which the inhibition in test [4] came to 1%; in test [1], 1%; in test [5], 2%; on Adenosine receptor A2a [6], 1%. The compound further yielded a Ki at Adenosine receptor A3 [7] of 82 nM. Moreover, the IC50 on Adenosine receptor A3 [8] is 235 nM.
On to `O=C(Nc1nccn2cc(-c3ccccc3)nc12)c1ccccc1`, for which the inhibition in test [4] is 18%; in test [1], 2%; in [5], 2%; on Adenosine receptor A2a [6], 1%. At Adenosine receptor A3 [7], this compound had a Ki of 52 nM. In addition, the IC50 on Adenosine receptor A3 [8] worked out at 163 nM.
Consider `Nc1nc(-c2ccco2)cn2cc(-c3ccco3)nc12`, for which the inhibition was found to be 30% in [1] and 38% on Adenosine receptor A3 [3]. Also, the values for the Ki at Adenosine receptor A1 and on Adenosine receptor A2a [2] were 316 nM and 854 nM, respectively.
`O=C(Nc1nc(-c2ccccc2)cn2cc(-c3ccccc3)nc12)c1cccnc1`: the inhibition in [4] was 11%; in test [1] it was 3%; in test [5] it was 2%; at Adenosine receptor A2a [6], 1%. For the same compound, in the test with Hippocampus [9], the outcome was Active. For the same compound, the Time with Hippocampus [10] stood at 8.2 min. Besides, the Ki on Adenosine receptor A3 [7] stood at 54 nM. For the same compound, the Activity in the test with Hippocampus [11] is recorded as -7.1 mV. In addition, on Adenosine receptor A3 [8], the IC50 came to 172 nM.
`Nc1nc(Br)cn2cc(-c3ccco3)nc12`: the results for the inhibition (in [1]; at Adenosine receptor A3 [3]) were 29% and 28%, respectively. Further, the Ki turned out to be 210 nM at Adenosine receptor A1 and 265 nM on Adenosine receptor A2a [2].

One may read the inhibition as the change of the read-out against control, counted positive when it falls. A word on the Ki: it is the dissociation constant of the complex between target and ligand, obtained from inhibition or displacement. A lower Ki goes with tighter binding. As a reminder, the IC50 is the concentration that inhibits the measured activity by half.
